The test system of experiment [1] is Hs 683. In words: Antiproliferative activity against human Hs683 cells after 72 hrs by MTT assay. The conditions noted are these: Hs 683, 72 h. It counts as functional, cell-based. Summed up:
(§1)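 MTT assay: cells in RPMI 1640 with 10% heat-inactivated FCS at 37 °C and 5% CO2 were seeded 24 h before treatment. They were exposed 72 h to compound at 0.01–100 μM, with DMSO as solvent.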

Experiment [2] is described as follows: Antiproliferative activity against human U373 cells after 72 hrs by MTT assay. It counts as functional, cell-based, U-373MG ATCC. The conditions noted are these: U373 MG. The gist of the method:
as §1
Background: Tetrazolium dyes change colour on reduction, which living cells bring about.

For experiment [3], the system named is T98G. Kind of experiment: Antiproliferative activity against human T98G cells after 72 hrs by MTT assay. It counts as functional, cell-based. The gist of the method: as §1
Experiment [4] concerns U-373MG ATCC. In words: Cell cycle arrest in human U373 cells assessed as accumulation at sub-G1 phase at IC50 for MTT assay after 24 to 48 hrs by propidium iodide staining-based flow cytometry. In kind it is functional. Summed up:
(§2)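 Cells were exposed to compound at the IC50 for each line from the 72 h MTT assay, or to a reference HDAC inhibitor at 2 μM. Cell cycle distribution was analyzed after 24 and 48 h. Results are mean ± SD of three independent experiments, with p values against control cells.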

Experiment [5] has as its system Hs 683. In words: Cell cycle arrest in human Hs683 cells assessed as accumulation at G2/M phase at IC50 after 24 to 48 hrs by propidium iodide staining-based flow cytometry. It counts as functional. Summed up: as §2
On the technique in general: A flow cytometer gives signals particle by particle.

Experiment [6] relates to Hs 683. In words: Cell cycle arrest in human Hs683 cells assessed as accumulation at sub-G1 phase at IC50 for MTT assay after 24 to 48 hrs by propidium iodide staining-based flow cytometry. In kind it is functional. Summed up: as §2
In experiment [7] the test system is U-373MG ATCC. Kind of experiment: Cell cycle arrest in human U373 cells assessed as accumulation at G2/M phase at IC50 after 24 to 48 hrs by propidium iodide staining-based flow cytometry. It counts as functional. The gist of the method: as §2
The test system of experiment [8] is Hs 683. Kind of experiment: Cell cycle arrest in human Hs683 cells assessed as accumulation at G1 phase at IC50 after 24 to 48 hrs by propidium iodide staining-based flow cytometry. In kind it is functional. The gist of the method:
as §2

Experiment [9] concerns the target T1, NAD-dependent protein deacetylase sirtuin-1 (Homo sapiens, UniProt Q96EB6).
T1 sequence (Q96EB6 whole entry): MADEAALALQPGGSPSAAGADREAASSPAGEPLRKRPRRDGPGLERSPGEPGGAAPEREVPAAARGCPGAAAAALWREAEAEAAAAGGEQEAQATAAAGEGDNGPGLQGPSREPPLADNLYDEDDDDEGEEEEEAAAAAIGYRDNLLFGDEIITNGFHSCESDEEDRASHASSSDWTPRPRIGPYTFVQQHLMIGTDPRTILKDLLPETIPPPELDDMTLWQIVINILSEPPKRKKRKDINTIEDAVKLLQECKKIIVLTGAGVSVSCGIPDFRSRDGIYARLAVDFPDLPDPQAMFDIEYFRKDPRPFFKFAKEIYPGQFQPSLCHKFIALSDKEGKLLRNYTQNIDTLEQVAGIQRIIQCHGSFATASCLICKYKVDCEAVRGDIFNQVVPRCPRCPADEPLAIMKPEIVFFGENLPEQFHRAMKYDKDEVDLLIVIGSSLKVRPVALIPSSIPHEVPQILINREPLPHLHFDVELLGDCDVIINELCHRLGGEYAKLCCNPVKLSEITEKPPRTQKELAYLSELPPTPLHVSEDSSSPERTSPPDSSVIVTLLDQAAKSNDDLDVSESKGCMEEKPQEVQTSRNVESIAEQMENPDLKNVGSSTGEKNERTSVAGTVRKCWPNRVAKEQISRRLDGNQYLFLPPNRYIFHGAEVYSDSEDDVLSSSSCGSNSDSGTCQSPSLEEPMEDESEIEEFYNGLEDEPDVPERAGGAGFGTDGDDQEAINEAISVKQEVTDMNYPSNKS
Kind of experiment: Inhibition of N-terminal His-tagged recombinant human SIRT-1 expressed in Escherichia coli using Fluor-de-Lys-SIRT1 as substrate after 15 mins by fluorescence assay.

For experiment [10], the target named is T2, NAD-dependent protein deacetylase sirtuin-2 (Homo sapiens, UniProt Q8IXJ6).
T2 sequence (Q8IXJ6 whole entry): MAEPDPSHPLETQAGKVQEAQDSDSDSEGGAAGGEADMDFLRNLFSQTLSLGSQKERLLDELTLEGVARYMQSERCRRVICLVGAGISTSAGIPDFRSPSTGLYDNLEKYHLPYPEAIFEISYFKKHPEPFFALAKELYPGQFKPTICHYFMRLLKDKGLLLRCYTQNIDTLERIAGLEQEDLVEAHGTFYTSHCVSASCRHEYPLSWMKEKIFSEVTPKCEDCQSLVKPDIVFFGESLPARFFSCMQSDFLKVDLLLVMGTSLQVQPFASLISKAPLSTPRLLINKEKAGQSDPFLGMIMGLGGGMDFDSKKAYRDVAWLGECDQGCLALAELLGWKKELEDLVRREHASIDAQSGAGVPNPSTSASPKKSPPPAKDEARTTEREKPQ
Kind of experiment: Inhibition of N-terminal His-tagged recombinant human SIRT-2 expressed in Escherichia coli using Fluor-de-Lys-SIRT1 as substrate after 15 mins by fluorescence assay.

A short description of experiment [11]: Selectivity index, ratio of IC50 for mouse astrocytes to IC50 for human T98G cells.
Experiment [12] is described as follows: Selectivity index, ratio of IC50 for mouse astrocytes to IC50 for human U373 cells.
A short description of experiment [13]: Selectivity index, ratio of IC50 for mouse astrocytes to IC50 for human Hs683 cells.

This note sets out measurements from ChEMBL document CHEMBL4052637, “Discovery and Characterization of R/S-N-3-Cyanophenyl-N'-(6-tert-butoxycarbonylamino-3,4-dihydro-2,2-dimethyl-2H-1-benzopyran-4-yl)urea, a New Histone Deacetylase Class III Inhibitor Exerting Antiproliferative Activity against Cancer Cell Lines” (J Med Chem, 2017).

Each structure is given as a SMILES string. Calls of active or inactive are those of the source. The calls are words filed in the database; no cut-off is given here.

Broadly, the IC50 is the concentration that gives 50% inhibition. For the molecule `CC(C)(C)OC(=O)Nc1ccc2c(c1)C(NC(=O)Nc1cccc(N)c1)CC(C)(C)O2` (racemic), the IC50 is 91 µM in [1], 97 µM in experiment [2] and more than 100 µM in experiment [3].

On to `CC(NC(=O)c1ccccc1/N=C/c1c(O)ccc2ccccc12)c1ccccc1` (configuration not stated) [SIRTINOL], for which the IC50 in [1] amounted to 33.9 µM; in experiment [2], 39.3 µM. Further, the outcome in [4] and in experiment [6] was inactive. Besides, the outcome in experiment [5], in [7] and in [8] was Active.

As for `CC1(C)CC(NC(=S)Nc2ccc([N+](=O)[O-])cc2)c2cc(Cl)ccc2O1` (configuration not stated), the IC50 in experiment [9] and in experiment [10] was more than 200 µM throughout.

Consider `CC1(C)CC(NC(=O)Nc2cccc(C#N)c2)c2cc(NC=O)ccc2O1` (racemic), for which the IC50 in experiment [1], in experiment [2] and in [3] was more than 100 µM in each case.

Turning to `CC1(C)CC(NC(=O)Nc2cccc(C#N)c2)c2ccccc2O1` (racemic), the IC50 in experiment [1] was 31 µM; in experiment [2], 38 µM; in [3], 32 µM.

In the case of `CCOC(=O)Nc1ccc2c(c1)C(NC(=O)Nc1cccc(C#N)c1)CC(C)(C)O2` (configuration not stated), the IC50 stood at 109 µM in experiment [9] and 51.1 µM in experiment [10].

Consider `CC(C)(C)OC(=O)Nc1ccc2c(c1)C(NC(=O)Nc1ccccc1Cl)CC(C)(C)O2` (racemic), for which the IC50 in experiment [1] is 34 µM; in [2], 59 µM; in experiment [3], 88 µM.

`CC(C)(C)OC(=O)Nc1ccc2c(c1)C(NC(=O)Nc1ccccc1C(F)(F)F)CC(C)(C)O2` (racemic) yielded an IC50 in experiment [2] of more than 100 µM.

For the molecule `COc1cccc(NC(=O)NC2CC(C)(C)Oc3ccc(NC(=O)OC(C)(C)C)cc32)c1` (racemic), the IC50 in experiment [1] is 37 µM; in experiment [2], 30 µM; in experiment [3], more than 100 µM.

With `COc1ccc(NC(=O)NC2CC(C)(C)Oc3ccc(NC(=O)OC(C)(C)C)cc32)cc1` (racemic), the values for the IC50 in [1], in experiment [2] and in experiment [3] were 62 µM, 33 µM and 49 µM, respectively.

For the molecule `CC(C)(C)OC(=O)Nc1ccc2c(c1)C(NC(=O)Nc1cccc(Br)c1)CC(C)(C)O2` (racemic), the values for the IC50 in experiment [1], in experiment [2] and in experiment [3] were 18 µM, 22 µM and 26 µM, respectively.

On to `CC(C)(C)OC(=O)Nc1ccc2c(c1)C(NC(=O)Nc1ccc(C(F)(F)F)cc1)CC(C)(C)O2` (racemic), for which the values for the IC50 in experiment [1], in experiment [2] and in experiment [3] were 11 µM, 10 µM and 15 µM, respectively. Moreover, the “Ratio IC50” value in experiment [11], in [12] and in experiment [13] was more than 10 in each case.

Turning to `CC(C)OC(=O)Nc1ccc2c(c1)C(NC(=O)Nc1cccc(C#N)c1)CC(C)(C)O2` (configuration not stated), the IC50 came to 54.8 µM in [9] and 22.7 µM in experiment [10].

With `COc1ccccc1NC(=O)NC1CC(C)(C)Oc2ccc(NC(=O)OC(C)(C)C)cc21` (racemic), the IC50 in experiment [1] worked out at 59 µM; in experiment [2], 30 µM; in [3], 39 µM.

Regarding `CC(C)(C)OC(=O)Nc1ccc2c(c1)C(NC(=O)Nc1ccccc1C#N)CC(C)(C)O2` (racemic), the IC50 was 54 µM in [1], 45 µM in experiment [2] and 67 µM in experiment [3].

As to `CC(C)(C)OC(=O)Nc1ccc2c(c1)C(NC(=O)Nc1cccc([N+](=O)[O-])c1)CC(C)(C)O2` (racemic), the IC50 is 16 µM in experiment [1]; more than 200 µM in [9]; 99.8 µM in experiment [10]; 1 µM in experiment [2]; 7 µM in experiment [3]. Moreover, the “Ratio IC50” value in experiment [11], in experiment [12] and in experiment [13] was less than 5 throughout.

Take `NC(=O)C1CCCc2c1[nH]c1ccc(Cl)cc21` (configuration not stated): the IC50 in [1] is 116 µM; in experiment [2] it was 157 µM. The result in experiment [4] and in [6] was inactive. Besides, the result in experiment [8] was Active.

For the molecule `COC(=O)Nc1ccc2c(c1)C(NC(=O)Nc1cccc(C#N)c1)CC(C)(C)O2` (configuration not stated), the figures for the IC50 in [9] and in [10] were 110 µM and 49.4 µM, respectively.

As for `CC(C)(C)OC(=O)Nc1ccc2c(c1)C(NC(=O)Nc1cccc(CN)c1)CC(C)(C)O2` (racemic), the figures for the half-inhibitory concentration (IC50) in experiment [1], in experiment [2] and in experiment [3] were 95 µM, more than 100 µM and more than 100 µM, respectively.

For the molecule `CC(C)(C)OC(=O)Nc1ccc2c(c1)C(NC(=O)Nc1ccc([N+](=O)[O-])cc1)CC(C)(C)O2` (racemic), the IC50 in experiment [1] worked out at 20 µM; in experiment [2], 24 µM; in experiment [3] it was 26 µM.

On to `N#C/C(=C\c1ccc(-c2cc(Cl)ccc2Cl)o1)C(=O)Nc1cccc2ncccc12`, for which the figures for the 50% inhibitory concentration (IC50) in experiment [1], in [9] and in [2] were 80.2 µM, 98.1 µM and 47.6 µM, respectively. For the same molecule, the result in experiment [4], in [5], in experiment [6] and in [7] was Active.

On to `CC(C)(C)OC(=O)Nc1ccc2c(c1)C(NC(=O)Nc1ccc(C#N)cc1)CC(C)(C)O2` (configuration not stated), for which the IC50 turned out to be 18 µM in experiment [1]; 121 µM in experiment [9]; 110 µM in experiment [10]; 10 µM in experiment [2]; 26 µM in experiment [3]. For the same molecule, the “Ratio IC50” value in [11], in experiment [12] and in experiment [13] was more than 10 in each case.

As to `CC1(C)CC(NC(=O)Nc2cccc(C#N)c2)c2cc(N)ccc2O1` (racemic), the IC50 in experiment [1], in experiment [2] and in experiment [3] was more than 100 µM each time.

Turning to `CC(C)(C)OC(=O)Nc1ccc2c(c1)C(NC(=O)Nc1ccccc1[N+](=O)[O-])CC(C)(C)O2` (racemic), the IC50 in experiment [1] stood at 13 µM; in [2] it was 12 µM; in experiment [3], 22 µM. Moreover, the “Ratio IC50” value in experiment [11], in experiment [12] and in experiment [13] was more than 10 throughout.

For `CC(C)(C)OC(=O)Nc1ccc2c(c1)C(NC(=O)Nc1cccc(Cl)c1)CC(C)(C)O2` (configuration not stated), the IC50 in experiment [1] is 12 µM; in [9], 32.1 µM; in [10], 18.5 µM; in [2], 18 µM; in [3], 20 µM. The “Ratio IC50” value in experiment [11], in experiment [12] and in experiment [13] was more than 12 each time.

With `CC(C)(C)OC(=O)Nc1ccc2c(c1)C(NC(=O)Nc1cccc(F)c1)CC(C)(C)O2` (racemic), the 50% inhibitory concentration (IC50) in experiment [1] is 19 µM; in experiment [2], 20 µM; in [3], 26 µM.

On to `CC(C)(C)OC(=O)Nc1ccc2c(c1)C(NC(=O)Nc1ccc(Cl)cc1)CC(C)(C)O2` (configuration not stated), for which the concentration for half-maximal inhibition (IC50) in experiment [1] came out at 26 µM; in experiment [2], 22 µM; in [3], 26 µM.

On to `CC(C)(C)OC(=O)Nc1ccc2c(c1)C(NC(=O)Nc1cccc(C(F)(F)F)c1)CC(C)(C)O2` (racemic), for which the results for the IC50 in experiment [1], in experiment [2] and in [3] were 9 µM, 9 µM and 21 µM, respectively. For the same molecule, the “Ratio IC50” value in experiment [11], in [12] and in experiment [13] was less than 2 throughout.
